Test results: ChEMBL document CHEMBL1155264, “Synthesis of substituted-phenyl-1,2,4-triazol-3-thione analogues with modified D-glucopyranosyl residues and their antiproliferative activities” (Eur J Med Chem, 2009)

Key:
MCF7 = assay: Antiproliferative activity against human MCF7 cells after 24 hrs by MTT assay; format: functional, cell-based; conditions: MCF7, 24 h
Summary of the method: (§1)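 Cells plated at 1 × 10⁴ per well and cultured 24 h at 37 °C, 5% CO₂. Medium then replaced with fresh medium containing compound at varying concentrations, five wells per concentration, and incubated 24 h. MTT (5 mg/mL in phosphate buffer pH 7.4) added for 4 h at 37 °C. Absorbance read at 570 nm, blanked on cell-free medium. IC50 is 50% growth inhibition versus untreated control; mean ± SD, n = 3.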

Bel-7402 = assay: Antiproliferative activity against human Bel7402 cells after 24 hrs by MTT assay; format: functional, cell-based; conditions: Bel-7402, 24 h; summary of the method: as §1

Question: For `O=c1[nH]cc(F)c(=O)[nH]1` [FLUOROURACIL], which IC50 (MCF7) is on record?
Answer: 4.3 µM

Question: What about the IC50 (Bel-7402) of the same compound?
Answer: 4.7 µM

Question: For `Oc1ccc(/C=N/n2c(-c3ccccc3)n[nH]c2=S)cc1`, which IC50 (MCF7) is on record?
Answer: 29.9 µM

Question: And the IC50 (Bel-7402)?
Answer: 25.2 µM

Question: `COc1cc(/C=N/n2c(-c3ccccc3)n[nH]c2=S)ccc1O` was tested. Which IC50 (MCF7) did it give?
Answer: 26.3 µM

Question: And the IC50 (Bel-7402)?
Answer: 19.6 µM

Question: `CC(=O)OC[C@H]1O[C@@H](n2nc(-c3ccccc3)n(/N=C/c3ccccc3)c2=S)[C@H](OC(C)=O)[C@@H](OC(C)=O)[C@@H]1OC(C)=O` was tested. Which IC50 (MCF7) did it give?
Answer: 18 µM

Question: And the IC50 (Bel-7402)?
Answer: 10.7 µM

Question: How did the IC50 (MCF7) turn out when `S=c1[nH]nc(-c2ccccc2)n1/N=C/c1ccccc1` was run?
Answer: 31.8 µM

Question: What about the IC50 (Bel-7402) of the same compound?
Answer: 22.5 µM

Question: With `S=c1[nH]nc(-c2ccccc2)n1/N=C/c1ccc(Cl)cc1` as the compound, how does the IC50 (MCF7) read?
Answer: 30.5 µM

Question: What about the IC50 (Bel-7402) of the same compound?
Answer: 24 µM
